The subject of the data set is MS2 coat protein. Nature of the data set: apparent Kd, MS2 coat protein; higher = weaker binding; RNA-MaP array; FMN 200 µM where present. In outline: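 Designs on Illumina sequencing-chip clusters, transcribed by stalled E. coli RNA polymerase, were exposed to SNAP-549-labelled MS2 coat protein in doubling steps from 0.7 or 1.5 nM up to 3 µM, without and then with constant ligand. The buffer held 100 mM Tris-HCl pH 7.5, 80 mM KCl, 4 mM MgCl2, BSA, DTT, yeast tRNA and Tween-20. Apparent Kd values are medians of filtered per-cluster binding-curve fits to green signal normalised to red-channel RNA signal and control-cluster median Fmax.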

[1] abbreviates: designed as: OFF switch for flavin mononucleotide, no ligand.
The mark [2] stands for this setting: ligand present: flavin mononucleotide, designed as: OFF switch for flavin mononucleotide.
The mark [3] stands for this setting: designed as: ON switch for flavin mononucleotide, no ligand.
Where [4] appears, read: ligand present: flavin mononucleotide, designed as: ON switch for flavin mononucleotide.

The apparent Kd is a dissociation constant that holds for the conditions of the assay.

As for “GUGCAACAUGAGGAUCACCCAUGUCAGGAUAUGCGAAUUUCAUCAAAAGAUGAAAUUUGCAGAAGGGACUGCAC”, the “apparent Kd” value is 19 nM under setting [1] and 22.8 nM under setting [2].
As for “UGAGCCUCGUGAGGAUAUACAUGAGGAUCACCCAUGUAAAUGAAAGAUACGUCGAAACGACGAAUGUAGAAGGCACGAGGCUCA”, the “apparent Kd” value reads like this: under setting [1], 18.4 nM; under setting [2], 61.3 nM.
On the same counts, the results for “UGACAUAUAUAGAAGGGUAGUAGGGUUUUACAUGAGGAUCACCCAUGUAUUAUAGGAUAUGUGUAAAGUUAUUAUUAAAGUAAA” are 22.5 nM and 17.2 nM.
Take “GUUGGGUGUCAUGUCGCACAUGAGGAUCACCCAUGUAGGAGGUAGGAUAUCCACGAGAAACAAGCGGAGAAGGGCCAUUAGCGU”: the “apparent Kd” value runs as follows: under setting [1], 27.9 nM; under setting [2], 31.3 nM.
In the case of “ACUUAGUACAAUUUAGAUCUACAUGAGGAUCACCCAUGUACUGAGGAUAUCAGCUCGAAUAGAGCUGAGAAGGCAGAAGUACUU”, the “apparent Kd” value under setting [3] is 245 nM and the “apparent Kd” value under setting [4] was determined as 53.5 nM.
For the sequence “AAAAAACAUGAGGAUCACCCAUGUAAGGAUAUGACUUAAAUAAAGAAAGAAGAAAUAGUCAGAAGGUACAAAUA”, the “apparent Kd” value turned out to be 45.3 nM under setting [1] and 51.1 nM under setting [2].
On the same counts, the results for “CAGGUAUAAGGAUAUACAUAGAUACAGACACAUGUUCAAGUACAUGAGGAUCACCCAUGUAGAAGGUAUAUAUG” are 28.8 nM and 25.6 nM.
For “AACAUGAGGAUCACCCAUGUCCCACCAGAAGGCUGGCGGUCAUGGGAAAGGCCACGACAAAUAACAGAGGAUAUGGUGAAUGCA”, the “apparent Kd” value reads like this: under setting [3], 168 nM; under setting [4], 33.2 nM.
In the case of “CGAUUGACGUAGAAGGGACUUAAGGGACAAAGCAUGCGAACGGACGGACAUGAGGAUCACCCAUGUCAGGAUAUACGUUCAUUU”, the “apparent Kd” value reads like this: under setting [1], 5.27 nM; under setting [2], 6 nM.
Take “CCAGCAAAUGUAAGGAUAUGCUGGUCCUUGGAUCAGCAGAAGGUACAUGAGGAUCACCCAUGUCGUGGAGCUGG”: the “apparent Kd” value stood at 29.4 nM under setting [1] and 160 nM under setting [2].
Consider “GUUCUUCCUGUGAGGAUAUCCAUGUUUCGGUUUGUGGAGAAGGUACAUGAGGAUCACCCAUGUCACCCGCGUUU”, for which the “apparent Kd” value under setting [1] stood at 14.1 nM and the “apparent Kd” value under setting [2] came to 15.8 nM.
Regarding “GUAUAUAUUACAUGAGGAUCACCCAUGUCAGAACGGGUAAUCAGAAGGUACUAUUAGAGAAAGAGUAAGGAUAUGAUUAUAUAC”, the “apparent Kd” value was found to be 329 nM under setting [3] and 33.9 nM under setting [4].
The corresponding values for “CGUGUCGCAUGAGGAUAUGGUCAGCUUUGCUGACCAGAAGGCAUGUCAAUAGACAUGAGGAUCACCCAUGUAGUAAAGACACGA” are 416 nM and 33.9 nM.
As for “CUUUUGUGAGGAUAUCAGUAGUAAAAAAAUAAAAUUACUACUGAGAAGGCACAUGAGGAUCACCCAUGUUCCUC”, the “apparent Kd” value came to 30.7 nM under setting [1] and 237 nM under setting [2].
As for “UUCAAAUUCGUAGGAUAUGUAUAUAAUUUCUACAUGAGGAUCACCCAUGUUACCAUUUUUUAGUGACAGAAGGACGUAAUCUAA”, the “apparent Kd” value runs as follows: under setting [3], 211 nM; under setting [4], 47.6 nM.
With “GUGCAGAUGUAAGGAUAUCGACUGGAAUACAGUCGAGAAGGUACAUGAGGAUCACCCAUGUAAAUGAAAGAUAAUAAACUGCAC”, the “apparent Kd” value under setting [1] turned out to be 15.3 nM and the “apparent Kd” value under setting [2] stood at 26.1 nM.
For the sequence “GCUUCUUAAUUUCAAACUUACGAUUCAGAAGGUGAAUUUUACACAUGAGGAUCACCCAUGUUACUCAAGGAUAUGAUUUGACUA”, the “apparent Kd” value was determined as 18.7 nM under setting [3] and 14 nM under setting [4].
On to “CCCUCACAUGAGGAUCACCCAUGUUAGGAUAUCUACCAGGAGCCUAAAAUGGCCCAACGGAGAAGGAACGUGCA”, for which the “apparent Kd” value under setting [1] was 19.8 nM and the “apparent Kd” value under setting [2] amounted to 18.6 nM.
On the same counts, the results for “AGCAGACGAGGAUAUAGAUGGAAUGACAUGAGGAUCACCCAUGUGAUCGAUCUAUUUGAUUUAGAAGGUGUCUGCU” are 12.5 nM and 15.1 nM.
The corresponding values for “UUUUUGUGAGGAUAUCAGUAGUAAAUAAAUAAAAUUACUACUGAGAAGGCACAUGAGGAUCACCCAUGUUCCUU” are 13.7 nM and 33.4 nM.
Consider “AACGCCAGUGAGAAGGCAUGUUCACAUGAGGAUCACCCAUGUAUACUCAUGAGGAUAUCAAAUGCGGACCAAAAUAAAAUAAGA”, for which the “apparent Kd” value under setting [3] is 464 nM and the “apparent Kd” value under setting [4] is 26.6 nM.
For the sequence “UGUCUGAGCAGAGGAUAUUACAUGAGGAUCACCCAUGUAUGAACCAAUAGCUGGAAACAGCAAUGUAAGAAGGCUGCUCCGACA”, the “apparent Kd” value by setting is: under setting [1], 12.6 nM; under setting [2], 199 nM.
Take “GGACAUGUACAGAAGGGCAAUUUAUUUAUUGAUUAUUUAGUUCUGUUUUGCAGGAUAUGUAAAACAUGAGGAUCACCCAUGUCC”: the “apparent Kd” value under setting [3] stood at 188 nM and the “apparent Kd” value under setting [4] is 105 nM.
Consider “AGCAUGUAAGGAUAUGUAACGCGGCGUUCAUUCGUCGUCCCACAGAAGGUACAUGAGGAUCACCCAUGUGCUCC”, for which the “apparent Kd” value reads like this: under setting [1], 42 nM; under setting [2], 77.7 nM.
The corresponding values for “GUCCUCUCUGAGGAUAUUAUCCGGUCCGAUUGAUAAGAAGGCAGUACAUGAGGAUCACCCAUGUGGGUCGUCUG” are 37.4 nM and 111 nM.
Take “GUAGCAAUCGGAGGAUAUUCAUACCGGAAACGGACAUGAGGAUCACCCAUGUGGCGAAAGCCUUGGGAGAAGGCCGAUUGCUAC”: the “apparent Kd” value runs as follows: under setting [3], 614 nM; under setting [4], 21.2 nM.
On the same counts, the results for “UAGUAUUAACGAGGAUAUAAUAUGUUCAAUUUUUUAUAUUGUUUACAUGAGGAUCACCCAUGUUAUUAGAAGGCGUAUGGGAUU” are 67.2 nM and 58.8 nM.
Take “AUGGUACAUGAGGAUCACCCAUGUUAGGAUAUCGCGUGACCUAAAACUAAGAGACACACGAGAAGGGACGACAU”: the “apparent Kd” value is, setting by setting: under setting [1], 89.6 nM; under setting [2], 78.1 nM.
On the same counts, the results for “UAUAUAUAGGCAGGAUAUACAUGAAUAUAUAUAAUAUAAUAUAAUGUAACAUGAGGAUCACCCAUGUAGAAGGGCCAAUAUAUA” are 30.6 nM and 59.9 nM.
Turning to “AGUACAUCAGGAUAUACAUGAAAGAUCAUCAUGACCUUUCUACAUGAGGAUCACCCAUGUAGAAGGGAUGUACA”, the “apparent Kd” value turned out to be 20.2 nM under setting [1] and 38 nM under setting [2].
“AAAGUUUAAGCAGGAUAUCGACCAUUCCUUGAUGCUUCAUUGGUGCACAUGAGGAUCACCCAUGUCGAGAAGGGCUAUGAAGCU”: the “apparent Kd” value was determined as 15.6 nM under setting [1] and 47.4 nM under setting [2].
Regarding “UGUGUGUGACAGGAUAUGCUGGUUGUGAGGCGGGUAGAAGGGUCUACAUGAGGAUCACCCAUGUGGCCGGUUGG”, the “apparent Kd” value stood at 18.7 nM under setting [1] and 18.7 nM under setting [2].
On to “GGAGCACGCACAGGAUAUCCGGCGGCGCUCGUCGGAGAAGGGUGACAUGAGGAUCACCCAUGUACGUGCAACUCGGUUUGAGAG”, for which the “apparent Kd” value runs as follows: under setting [3], 105 nM; under setting [4], 49.2 nM.
On the same counts, the results for “AUGGCUAAUGAGAAGGUGUAUAUAAAUUAUAUACAAGGAUAUCGGUCAAGCAUGAAAACAUGAGGAUCACCCAUGUUAAGCCAU” are 8.11 nM and 7.01 nM.
With “GUCAGCUCGUGAGGAUAUACAACACUGCUUAGGCAGUGUAUUAAGAUCACAUGAGGAUCACCCAUGUAGAAGGCACGAGCUGAU”, the “apparent Kd” value worked out at 13.6 nM under setting [1] and 222 nM under setting [2].
As for “AGCUGUGGCCGAGGAUAUCACGAACCAUGGAAAACCAUGGAAAUUCUACAUGAGGAUCACCCAUGUGAGAAGGCGGUCUCAGCA”, the “apparent Kd” value runs as follows: under setting [1], 18.1 nM; under setting [2], 17.2 nM.
For the sequence “CAUAUCGUAACAGGAUAUAUGAGUCCUACAUGAGGAUCACCCAUGUAGGUGAUCUAACGAGAUUAGUAGAAGGGUUACGAUAUG”, the “apparent Kd” value worked out at 16.6 nM under setting [3] and 8.68 nM under setting [4].
For the sequence “GAUGUAUUCGUAGGAUAUCCGUCGCCACCGUGUGGAGAAGGACGAACAUGAGGAUCACCCAUGUAUCAUGGUGUGGACGCUUUC”, the “apparent Kd” value by setting is: under setting [1], 287 nM; under setting [2], 315 nM.
Take “GAUCCACAUGAGGAUCACCCAUGUGAGGAUAUGAUACUAUGUACUUCGGUACAUAGUAUCAGAAGGCACGGAUC”: the “apparent Kd” value was 27.1 nM under setting [1] and 31.6 nM under setting [2].
The corresponding values for “UUGUACAUAGGAUAUAGUUGUUUCUACAUGAGGAUCACCCAUGUUAUUCCUCUCUCCCUUCUAGAAGGAUGUUUUU” are 40.9 nM and 38 nM.
Consider “CACGGCGCAUGAGGAUAUCAGGGCGACCUUUCGACAUGAGGAUCACCCAUGUAAUCUACUCGGCGUGAGAAGGCAUGACAGCCA”, for which the “apparent Kd” value under setting [3] was 286 nM and the “apparent Kd” value under setting [4] was 136 nM.
“AAAUCCGCUGAGGAUAUUAUGAGUGAGAGCUCAUGAGAAGGCGGUACAUGAGGAUCACCCAUGUCUAUGGGCAA”: the “apparent Kd” value was determined as 419 nM under setting [1] and 292 nM under setting [2].
On the same counts, the results for “AUUUUGUCAGGAUAUGAGUAGUAGGACGAAAGUGCUACUACUUAGAAGGGACAUGAGGAUCACCCAUGUCUUCC” are 13.9 nM and 16.8 nM.
On the same counts, the results for “CAAGUGCCGGAAGGAUAUCAGCGAUGUCACGCUUGAGAAGGUCUGUGCACAUGAGGAUCACCCAUGUCCGCCAGACUCCUUAAC” are 9.98 nM and 8.49 nM.
In the case of “UUUAAACAUGAGGAUCACCCAUGUCGUUCAAAUCAAGGAUAUCAAGCGUGUGAGCACACUUGAGAAGGUGAAGCUC”, the “apparent Kd” value worked out at 31 nM under setting [3] and 60.8 nM under setting [4].
Regarding “UUAUUAUAUGUAGGAUAUGCGUAUUAUUGUUAUGCAGAAGGACAUGAGGAUCACCCAUGUAUAUUAUUGUUAUGUAUUAUAUAU”, the “apparent Kd” value amounted to 30.5 nM under setting [1] and 69.3 nM under setting [2].
The corresponding values for “CUUCUUGGGCAAGGAUAUCCUGUGCGGUUCCGGCUCGUGUCUGUCACAUGAGGAUCACCCAUGUGGGAGAAGGUGCCUGCGGUC” are 6.15 nM and 6.79 nM.
Take “GGACAUUUACAGAAGGGCAAAUUUUUUAUUGAAUAUUUAGUUCUGUUUUGCAGGAUAUGUUUUACAUGAGGAUCACCCAUGUCC”: the “apparent Kd” value came to 79.9 nM under setting [3] and 30.6 nM under setting [4].
